# Test results: ChEMBL document CHEMBL1129078, “3-(2-Benzofuranyl)quinuclidin-2-ene derivatives: novel muscarinic antagonists” (J Med Chem, 1996)
# Species: Cavia porcellus
# Assay: Antimuscarinic potency using isolated guinea pig urinary bladder
# Type: functional
# Summary of the method: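 Male guinea pigs (~300 g) killed and exsanguinated; urinary bladder smooth muscle strips mounted in 37 °C Krebs-Henseleit baths (pH 7.4, carbogen), ~5 mN resting tension, isometric tension recorded. A control cumulative carbachol curve was run, then washout, ≥15 min rest, and 60 min with a fixed antagonist concentration before a second curve. Dose ratio from graphical EC50s; KB = [A]/(r − 1).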
row,Structure (SMILES),Kb [nM]
1,OCc1ccc2oc(C3=CN4CCC3CC4)cc2c1,13400
2,C1=C(c2oc3ccccc3c2-c2ccccc2)C2CCN1CC2,148
3,Brc1cccc2cc(C3=CN4CCC3CC4)oc12,123
4,Brc1ccc2oc(C3=CN4CCC3CC4)cc2c1,178
5,COc1cc(CO)cc2cc(C3=CN4CCC3CC4)oc12,10000

# Biological target: Muscarinic acetylcholine receptor
# Assay: Receptor binding affinity (Ki) for Muscarinic acetylcholine receptor (urinary bladder) was determined by competition radioligand -[3H]- QNB binding assay
# Type: protein assay, Cavia porcellus
# Summary of the method: (§1)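 Guinea pig urinary bladder dissected in PMSF-containing Krebs-Henseleit pH 7.4 and Polytron-homogenized in ice-cold 50 mM phosphate buffer pH 7.4 with 1 mM PMSF (≤0.3 mg/mL protein). Competition against 2 nM (−)-[3H]QNB; triplicates at 25 °C for 60 min; 10 µM atropine defines nonspecific binding. Pellets from centrifugation were scintillation counted. IC50 taken graphically, Ki by the Jacobs method; means ± SEM, 2–3 experiments.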
row,Structure (SMILES),Ki [nM]
1,Cc1ccc2oc(C3=CN4CCC3CC4)cc2c1,364
2,O=Cc1cccc2cc(C3=CN4CCC3CC4)oc12,1700
3,O=Cc1cc(I)cc2cc(C3=CN4CCC3CC4)oc12,600
4,O=Cc1ccc2oc(C3=CN4CCC3CC4)cc2c1,1300
5,C1=C(c2cc3cc(-c4ccccc4)ccc3o2)C2CCN1CC2,332
6,C1=C(c2oc3ccccc3c2-c2ccccc2)C2CCN1CC2,107
7,O=Cc1cc(I)c2oc(C3=CN4CCC3CC4)cc2c1,1000
8,Brc1cccc2cc(C3=CN4CCC3CC4)oc12,97
9,Brc1c(C2=CN3CCC2CC3)oc2ccccc12,116
10,COc1cc(C=O)cc2cc(C3=CN4CCC3CC4)oc12,3900
11,Brc1ccc2oc(C3=CN4CCC3CC4)cc2c1,156
12,C1=C(c2cc3cccc(-c4ccccc4)c3o2)C2CCN1CC2,330

# Biological target: Muscarinic acetylcholine receptor
# Assay: Receptor binding affinity against Muscarinic acetylcholine receptor from guinea pig cerebral cortex was determined using [3H]- QNB as radioligand
# Type: tissue-based, Cavia porcellus
# Summary of the method: (§2)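 Guinea pig cerebral cortex homogenized (Potter-Elvehjem) in ice-cold 50 mM Na/K phosphate buffer pH 7.4 with 1 mM PMSF, ≤0.3 mg/mL protein. Competition with (−)-[3H]QNB (2 nM final), triplicates incubated at 25 °C for 80 min, nonspecific binding with 10 µM atropine. Ended by centrifugation; pellets counted by scintillation. IC50 read graphically, converted to Ki by the Jacobs method; means ± SEM of 2–3 experiments.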
row,Structure (SMILES),Ki [nM]
1,O=[N+]([O-])c1cc(I)c2oc(C3=CN4CCC3CC4)cc2c1,> 150
2,OCc1cc(I)cc2cc(C3=CN4CCC3CC4)oc12,480
3,Nc1ccc2oc(C3=CN4CCC3CC4)cc2c1,212
4,OCc1ccc2oc(C3=CN4CCC3CC4)cc2c1,1400
5,Fc1ccc2oc(C3=CN4CCC3CC4)cc2c1,6.3
6,C1=C(c2cc3ncccc3o2)C2CCN1CC2,21
7,O=[N+]([O-])c1ccc2oc(C3=CN4CCC3CC4)cc2c1,139
8,N#Cc1cc(I)c2oc(C3=CN4CCC3CC4)cc2c1,440
9,OCc1cc(I)c2oc(C3=CN4CCC3CC4)cc2c1,197
10,OCc1cccc2cc(C3=CN4CCC3CC4)oc12,330
11,COc1cc(CO)cc2cc(C3=CN4CCC3CC4)oc12,3665

# Biological target: Muscarinic acetylcholine receptor
# Assay: Receptor binding affinity against Muscarinic acetylcholine receptor from guinea pig heart was determined using [3H]- QNB as radioligand
# Type: protein assay, Cavia porcellus
# Summary of the method: (§3)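 Guinea pig hearts dissected in Krebs-Henseleit pH 7.4 with 1 mM PMSF, Polytron-homogenized in ice-cold 50 mM phosphate/PMSF buffer pH 7.4, ≤0.3 mg/mL protein. Competition against 2 nM (−)-[3H]QNB, triplicates at 25 °C for 80 min, 10 µM atropine nonspecific. Centrifugation, scintillation counting of pellets. Graphical IC50 to Ki by the Jacobs method; means ± SEM, 2–3 experiments.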
row,Structure (SMILES),Ki [nM]
1,O=[N+]([O-])c1cc(I)c2oc(C3=CN4CCC3CC4)cc2c1,1900
2,OCc1cc(I)cc2cc(C3=CN4CCC3CC4)oc12,1100
3,Nc1ccc2oc(C3=CN4CCC3CC4)cc2c1,837
4,OCc1ccc2oc(C3=CN4CCC3CC4)cc2c1,1840
5,Fc1ccc2oc(C3=CN4CCC3CC4)cc2c1,34
6,C1=C(c2cc3ncccc3o2)C2CCN1CC2,61
7,O=[N+]([O-])c1ccc2oc(C3=CN4CCC3CC4)cc2c1,460
8,OCc1cc(I)c2oc(C3=CN4CCC3CC4)cc2c1,462
9,OCc1cccc2cc(C3=CN4CCC3CC4)oc12,1360
10,COc1cc(CO)cc2cc(C3=CN4CCC3CC4)oc12,5400

# Biological target: Muscarinic acetylcholine receptor
# Assay: Receptor binding affinity against Muscarinic acetylcholine receptor from guinea pig parotid gland was determined using [3H]- QNB as radioligand
# Type: protein assay, Cavia porcellus
# Summary of the method: (§4)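 Guinea pig parotid glands dissected in Krebs-Henseleit pH 7.4 with 1 mM PMSF, Polytron-homogenized in ice-cold 50 mM phosphate/PMSF pH 7.4, ≤0.3 mg/mL protein. Displacement of 2 nM (−)-[3H]QNB, triplicates at 25 °C for 210 min, 10 µM atropine for nonspecific binding. Centrifugation, then pellet scintillation counting. Ki from graphical IC50 via the Jacobs correction; means ± SEM of 2–3 experiments.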
row,Structure (SMILES),Ki [nM]
1,O=[N+]([O-])c1cc(I)c2oc(C3=CN4CCC3CC4)cc2c1,> 1000
2,OCc1cc(I)cc2cc(C3=CN4CCC3CC4)oc12,2700
3,Nc1ccc2oc(C3=CN4CCC3CC4)cc2c1,683
4,OCc1ccc2oc(C3=CN4CCC3CC4)cc2c1,10700
5,Fc1ccc2oc(C3=CN4CCC3CC4)cc2c1,30
6,C1=C(c2cc3ncccc3o2)C2CCN1CC2,110
7,O=[N+]([O-])c1ccc2oc(C3=CN4CCC3CC4)cc2c1,515
8,OCc1cc(I)c2oc(C3=CN4CCC3CC4)cc2c1,970
9,OCc1cccc2cc(C3=CN4CCC3CC4)oc12,1024
10,COc1cc(CO)cc2cc(C3=CN4CCC3CC4)oc12,20000

# Biological target: Muscarinic acetylcholine receptor
# Assay: Receptor binding affinity against Muscarinic acetylcholine receptor from guinea pig urinary bladder was determined using [3H]- QNB as radioligand
# Type: protein assay, Cavia porcellus
# Summary of the method: as §1
row,Structure (SMILES),Ki [nM]
1,O=[N+]([O-])c1cc(I)c2oc(C3=CN4CCC3CC4)cc2c1,1600
2,OCc1cc(I)cc2cc(C3=CN4CCC3CC4)oc12,2460
3,OCc1ccc2oc(C3=CN4CCC3CC4)cc2c1,2900
4,Fc1ccc2oc(C3=CN4CCC3CC4)cc2c1,37
5,C1=C(c2cc3ncccc3o2)C2CCN1CC2,83
6,OCc1cc(I)c2oc(C3=CN4CCC3CC4)cc2c1,802
7,OCc1cccc2cc(C3=CN4CCC3CC4)oc12,2000
8,COc1cc(CO)cc2cc(C3=CN4CCC3CC4)oc12,9400

# Biological target: Muscarinic acetylcholine receptor
# Assay: Receptor binding affinity (Ki) against Muscarinic acetylcholine receptor (cerebral cortex) was determined by competition radioligand -[3H]- QNB binding assay
# Type: tissue-based, Cavia porcellus
# Summary of the method: as §2, with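 “scintillation.” for “scintillation. IC50 read graphically, converted to Ki by the Jacobs method; means ± SEM of 2–3 experiments.”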
row,Structure (SMILES),Ki [nM]
1,Cc1ccc2oc(C3=CN4CCC3CC4)cc2c1,116
2,N#Cc1ccc2oc(C3=CN4CCC3CC4)cc2c1,60
3,O=Cc1cccc2cc(C3=CN4CCC3CC4)oc12,648
4,O=Cc1cc(I)cc2cc(C3=CN4CCC3CC4)oc12,358
5,O=Cc1ccc2oc(C3=CN4CCC3CC4)cc2c1,364
6,C1=C(c2cc3cc(-c4ccccc4)ccc3o2)C2CCN1CC2,289
7,C1=C(c2oc3ccccc3c2-c2ccccc2)C2CCN1CC2,20
8,O=Cc1cc(I)c2oc(C3=CN4CCC3CC4)cc2c1,221
9,Brc1cccc2cc(C3=CN4CCC3CC4)oc12,15
10,Cc1cccc2cc(C3=CN4CCC3CC4)oc12,25
11,Cc1c(C2=CN3CCC2CC3)oc2ccccc12,25.3
12,Brc1c(C2=CN3CCC2CC3)oc2ccccc12,40
13,COc1cc(C=O)cc2cc(C3=CN4CCC3CC4)oc12,1170
14,Brc1ccc2oc(C3=CN4CCC3CC4)cc2c1,39
15,C1=C(c2cc3cccc(-c4ccccc4)c3o2)C2CCN1CC2,135

# Biological target: Muscarinic acetylcholine receptor
# Assay: Receptor binding affinity (Ki) for Muscarinic acetylcholine receptor (heart)was determined by competition radioligand -[3H]- QNB binding assay
# Type: protein assay, Cavia porcellus
# Summary of the method: as §3
row,Structure (SMILES),Ki [nM]
1,Cc1ccc2oc(C3=CN4CCC3CC4)cc2c1,238
2,N#Cc1ccc2oc(C3=CN4CCC3CC4)cc2c1,160
3,O=Cc1cccc2cc(C3=CN4CCC3CC4)oc12,1612
4,O=Cc1cc(I)cc2cc(C3=CN4CCC3CC4)oc12,314
5,O=Cc1ccc2oc(C3=CN4CCC3CC4)cc2c1,920
6,C1=C(c2cc3cc(-c4ccccc4)ccc3o2)C2CCN1CC2,376
7,C1=C(c2oc3ccccc3c2-c2ccccc2)C2CCN1CC2,72
8,O=Cc1cc(I)c2oc(C3=CN4CCC3CC4)cc2c1,517
9,Brc1cccc2cc(C3=CN4CCC3CC4)oc12,44
10,Cc1cccc2cc(C3=CN4CCC3CC4)oc12,76
11,Cc1c(C2=CN3CCC2CC3)oc2ccccc12,77.8
12,Brc1c(C2=CN3CCC2CC3)oc2ccccc12,106
13,COc1cc(C=O)cc2cc(C3=CN4CCC3CC4)oc12,2040
14,Brc1ccc2oc(C3=CN4CCC3CC4)cc2c1,86
15,C1=C(c2cc3cccc(-c4ccccc4)c3o2)C2CCN1CC2,260

# Biological target: Muscarinic acetylcholine receptor
# Assay: Receptor binding affinity (Ki) for Muscarinic acetylcholine receptor (parotid glands) was determined by competition radioligand -[3H]- QNB binding assay
# Type: protein assay, Cavia porcellus
# Summary of the method: as §4, with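 “counting.” for “counting. Ki from graphical IC50 via the Jacobs correction; means ± SEM of 2–3 experiments.”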
row,Structure (SMILES),Ki [nM]
1,Cc1ccc2oc(C3=CN4CCC3CC4)cc2c1,295
2,N#Cc1ccc2oc(C3=CN4CCC3CC4)cc2c1,236
3,O=Cc1cccc2cc(C3=CN4CCC3CC4)oc12,3023
4,O=Cc1cc(I)cc2cc(C3=CN4CCC3CC4)oc12,2300
5,O=Cc1ccc2oc(C3=CN4CCC3CC4)cc2c1,1571
6,C1=C(c2cc3cc(-c4ccccc4)ccc3o2)C2CCN1CC2,410
7,C1=C(c2oc3ccccc3c2-c2ccccc2)C2CCN1CC2,56
8,O=Cc1cc(I)c2oc(C3=CN4CCC3CC4)cc2c1,1300
9,Brc1cccc2cc(C3=CN4CCC3CC4)oc12,216
10,Cc1cccc2cc(C3=CN4CCC3CC4)oc12,76
11,Cc1c(C2=CN3CCC2CC3)oc2ccccc12,204
12,Brc1c(C2=CN3CCC2CC3)oc2ccccc12,161
13,COc1cc(C=O)cc2cc(C3=CN4CCC3CC4)oc12,7600
14,Brc1ccc2oc(C3=CN4CCC3CC4)cc2c1,109
15,C1=C(c2cc3cccc(-c4ccccc4)c3o2)C2CCN1CC2,410
